# Screening data as filed in PubChem.
# Compounds with a hit are over-represented: about 2.3% of the library has one in this group of screens.
# OXTR potentiate = human OXTR potentiation; P30559; AID 2445; actives 0.061% (n = 320,000); activation, % at 3 µM; CHO-OTR cells, Fluo-8 calcium fluorescence, potentiator mode; 0% = oxytocin EC15, 100% = EC100;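 active means activation above that plate's cutoff, the mean activation of tested compounds plus 3 SD, cut at about 6.6% in these data, passing the limit was not always enough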;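 further: 100% uses oxytocin at 75 nM as the full agonist control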
#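 Dosing: Single dose, 3.0 µM nominal final compound concentration | Material: Human OTR in CHO cells | Technique: Kinetic Fluo-8 calcium fluorescence | Benchmarks: EC15 oxytocin alone as 0%, 75 nM oxytocin as 100% | Probe or stimulus: Oxytocin at about EC15, sub-maximal agonist stimulus | Incubation: Compound 6 min at room temperature before oxytocin, 100 s read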
# TAAR1 antagonist = human TAAR1 antagonism | inhibition, % at 3 µM | actives 1.5% (n = 360,000) | CHO RD-HGA16 TAAR1, Fluo-8 calcium fluorescence, antagonist | Q96RJ0 | AID 624466;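 active means inhibition above a per-plate cutoff, the mean inhibition of test compounds on that plate plus 3 SD, cut at about 49% in these data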;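 further: 0% = DMSO plus EC80 beta-PEA response and 100% = DMSO alone without agonist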
#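 System: RD-HGA16 CHO cells with stable hTAAR1 and Gα16 | Probe or stimulus: EC80 β-phenethylamine stimulus | Dosing: 3 µM, single point | Times: Dye loading 75 min at 37 °C, then 30 min room temperature | Measured by: Fluo-8 calcium-sensitive fluorescence | Read-out basis: % inhibition of agonist calcium response | Replicates: n of 1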
# TAAR1 agonist = human TAAR1 agonism. Q96RJ0. CHO RD-HGA16 TAAR1, Fluo-8 calcium fluorescence; vehicle wells 0%, saturating PEA agonist 100%. activation, % at 3 µM. actives 0.99% (n = 360,000);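 active means activation above the mean activation of all test compounds in the run plus 3 SD, cut at about 38% in these data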
#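 Test system: RD-HGA16 (CHO) cells co-expressing Gα16 and hTAAR1; dosing: one-point dosing at 3 µM (nominal); timing: 17-24 h seeding, 75 min 37 °C dye, 30 min RT; signal: kinetic Fluo-8 calcium fluorescence; read-out basis: % activation relative to PEA EC100 response; controls: DMSO and PEA EC100; replicates: n 1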
# OXTR ag = human OXTR agonism. P30559. CHO-OTR cells, Fluo-8 calcium fluorescence; normalized: DMSO 0%, oxytocin 100%. activation, % at 3 µM. actives 0.32% (n = 320,000);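 active means activation above the mean of all tested compounds plus 3 SD, cutoff set per screening run, cut at about 20% in these data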;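 further: peak over basal fluorescence ratio from a 100 s FLIPR kinetic read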
# V1aR counter = counter-screen for oxytocin receptor agonists: human V1a receptor agonists. P37288. CHO-V1R cells, Fluo-8 calcium fluorescence, agonist mode; 0% DMSO, 100% 3 nM vasopressin. activation, % at 3 µM. actives 0.25% (n = 320,000);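 active means activation above the mean activation of all tested compounds plus 3 SD, per screening run, cut at about 20% in these data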;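 further: signal is peak over basal fluorescence ratio across a 100 second FLIPR read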
# Target sequence (P37288 whole entry, looked up): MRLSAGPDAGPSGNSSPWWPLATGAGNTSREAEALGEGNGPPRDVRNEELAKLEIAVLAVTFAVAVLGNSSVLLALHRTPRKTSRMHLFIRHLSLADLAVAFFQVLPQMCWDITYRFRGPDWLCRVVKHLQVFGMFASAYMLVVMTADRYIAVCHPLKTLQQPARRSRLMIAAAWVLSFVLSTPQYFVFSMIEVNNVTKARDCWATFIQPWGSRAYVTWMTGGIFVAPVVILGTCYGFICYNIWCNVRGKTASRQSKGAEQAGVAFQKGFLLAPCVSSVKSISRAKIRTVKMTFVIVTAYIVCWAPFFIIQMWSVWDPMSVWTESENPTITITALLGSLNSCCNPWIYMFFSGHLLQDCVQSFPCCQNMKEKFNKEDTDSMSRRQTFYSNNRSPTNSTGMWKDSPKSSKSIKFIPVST
# nonsel antag count = nonselective antagonist in TAAR1 antagonist counter-screen; shares compounds with TAAR1 antagonist; counterscreen cell line, calcium fluorescence, antagonist mode; inhibition, % at 3 µM; actives 77% (n = 2,400); in the data active means inhibition above about 22%;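 further: CHO-Ga16 host cells stimulated with ATP at an EC80 level; 0% = agonist EC80 plus vehicle and 100% = vehicle without agonist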
# TAAR1 antag conf = human TAAR1 antagonism, confirmed. shares compounds with TAAR1 antagonist. TAAR1-expressing cells, fluorescence antagonist read-out. inhibition, % at 3 µM. actives 40% (n = 2,400). AID 651785; in the data active means inhibition above about 49%;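 further: CHO-Ga16 host cells challenged with agonist PEA near its EC80; 0% = agonist at EC80 plus vehicle and 100% = vehicle with no agonist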
# Ga16 nonsel ag = counter-screen for TAAR1 antagonists: nonselective Ga16 agonists; shares compounds with TAAR1 antagonist; Ga16-expressing cells, calcium fluorescence, agonist counterscreen; activation, % at 3 µM; actives 18% (n = 2,400); AID 651953; in the data active means activation above about 12%;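 further: 0% = vehicle wells and 100% = saturating stimulus response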
# TAAR1 ag counter = counter-screen for human TAAR1 antagonists: TAAR1 agonists; hTAAR1 cell line, fluorescence activation, agonist mode; actives 2% (n = 2,400); shares compounds with TAAR1 antagonist; activation, % at 3 µM; in the data active means activation above about 37%;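 further: CHO cells stably expressing TAAR1 with calcium dye readout; 0% = DMSO vehicle and 100% = full agonist response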
# Starred values were filed as active, the others as inactive; x = no result shown.
SMILES,OXTR potentiate,TAAR1 antagonist,TAAR1 agonist,OXTR ag,V1aR counter,nonsel antag count,TAAR1 antag conf,Ga16 nonsel ag,TAAR1 ag counter
C#CCNC(=O)C[C@@H]1C[C@@]2(C(=O)OC)CCCCC=C2N(CCc2ccc(OC)c(OC)c2)C1=O,x,9,4,x,x,x,x,x,x
O=C(NCc1ccco1)c1cc(-c2cccs2)nc2ccccc12,-5,62*,12,0,0,27*,42,6,3
CCN(CC)S(=O)(=O)c1ccc(N2CCOCC2)c(NC(=O)c2cccc(C#N)c2)c1,-2,104*,-3,1,0,8,2,0,5
O=S1(=O)N[C@@H](Cc2ccccc2)COc2cc(NCCCN3CCOCC3)ccc21,x,-14,5,x,x,x,x,x,x
CC1(C)C(=O)Nc2ccccc2N1C(=O)COC(=O)/C=C/c1ccc(OC(F)F)cc1,-10,57*,21,-1,0,31*,46,12*,10
Cc1ccc(S(=O)(=O)N2[C@@H](c3ccc(Br)cc3)C(C(=O)O)=CC[C@H]2c2ccc(Cl)cc2)cc1,-8,68*,4,0,1,18,51*,2,4
CCOC(=O)c1ccc(NC(=O)C2CCCN(S(=O)(=O)c3ccc(F)cc3)C2)cc1 (configuration not stated),-10,67*,20,7,5,39*,62*,13*,14
COc1ccc(Nc2c[nH]c(=O)[nH]c2=O)cc1,x,-4,5,x,x,x,x,x,x
CCCCN(C)C(=O)C1CCC(CNS(=O)(=O)c2ccc3c(c2)CC(C)N3C(=O)C2CC2)CC1 (configuration not stated),-7,-19,5,4,9,x,x,x,x
O=C(CSc1nnc(Cc2cccs2)n1C1CCCCC1)N1CCCc2ccccc21,-9,64*,24,1,1,36*,54*,10,11
COc1ccc(N(CC(=O)Nc2cccc(C(C)=O)c2)S(=O)(=O)c2ccc(NC(C)=O)cc2)cc1,x,61*,17,x,x,35*,55*,11,12
COc1ccc(CCNC2=C(Cl)C(=O)N(CCc3ccc(OC)c(OC)c3)C2=O)cc1OC,-20,74*,17,8,7,44*,60*,11,8
c1cc(-c2cc3nc(NCC4CC4)ccn3n2)ccc1OCCN1CCOCC1,x,42,9,x,x,x,x,x,x
CCOCCCn1c(C)nc2c[n+](CC(=O)c3ccc4ccccc4c3)cc(Br)c21,-7,-14,0,0,0,x,x,x,x
Nc1nc2cc3c(cc2cc1C(=O)NCCc1c[nH]c2ccccc12)OCO3,x,52*,9,x,x,45*,46,13*,8
CCCNC(=O)C(=O)NCC(c1ccc2c(c1)OCO2)N1CCN(c2ccc(F)cc2)CC1 (configuration not stated),-3,-6,-1,-1,0,x,x,x,x
Cc1ccc(NC(=O)CN2CCN(S(=O)(=O)c3ccc4c(c3)OCCO4)CC2)c(C)c1,x,-22,1,x,x,x,x,x,x
Cc1nc(NC(=O)COC(=O)CCc2ccccc2)c(Cl)cc1Cl,-3,5,1,-2,0,x,x,x,x
Cc1ccc(CN2CCN(Cc3ccco3)CC2)cc1,5,-11,8,0,0,x,x,x,x
Nc1ccccc1SC1CC(=O)N(c2ccc3c(c2)OCCO3)C1=O (configuration not stated),0,6,11,0,0,x,x,x,x
CCOc1ccc(NC(=O)CN(C)C(=O)C2CC(=O)N(CCc3ccc(OC)c(OC)c3)C2)cc1OCC (configuration not stated),x,100*,-2,x,x,-3,-4,8,11
